Assay [1] concerns LNCaP. In words: Cytotoxicity against human LNCAP cells after 72 hrs by XTT assay. It is filed as functional, cell-based. The following applies: 24 h, in the assay text read “after 24 hrs” for “after 72 hrs”. In short, it runs like this:
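Prostate cancer cells in RPMI-1640 with 10% FBS, 37 °C, 5% CO2, grown to 70–80% confluence and treated at 0.1–100 µM for 24, 48 and 72 h. XTT labeling for 4 h at 37 °C, absorbance 450 nm (reference 650 nm) against control wells. IC50 derived from the mean of eight wells; taxol and cisplatin served as positive controls.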
On the technique in general: Formazan colour is commonly taken as a measure of viable cells.

Assay [2] has as its system DU-145. The assay is described as follows: Cytotoxicity against human DU145 cells after 72 hrs by XTT assay. The following applies: DU-145, 24 h, in the assay text read “after 24 hrs” for “after 72 hrs”. It is filed as functional, cell-based.

From ChEMBL document CHEMBL1154279, “Cytotoxic compounds from the stems of Cinnamomum tenuifolium” (J Nat Prod, 2009) come the findings set out here.

Each structure is given as a SMILES string. pIC50: −log10 of the molar value.

The term pIC50 denotes the IC50 on a negative log10 scale, so that one unit is a factor of ten. As to `C=C1OC(=O)/C(=C\CCCCCCCCCCCCCCCCCCCCCCCCCC)[C@@H]1O` [TENUIFOLIDE A], the pIC50 was 3.35 in assay [1] and 3.68 in assay [2].
